Key:
[1] = target: Tyrosine-protein kinase ABL1 (Homo sapiens, UniProt P00519); assay: Inhibition of ABL ACT labeling site in human Huh-7 cell lysate at 1 uM by KiNativ Profiling analysis relative to control; assay type: subcellular
[2] = target: Cyclin-dependent kinase 18 (Homo sapiens) (UniProt Q07002); assay: Inhibition of PCTAIRE3 Lys1 labeling site harbouring SKLTENLVALKEIRLEHEEGAPCTAIR in human A-375 cells at 5 uM by KiNativ Profiling analysis relative to control; assay type: cell-based
In short: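 Live A375 melanoma cells were treated with compound at 5 or 0.5 μM, then lysed. Lysates were labeled with a lysine-reactive ATP or ADP-biotin probe. Read-out was the compound's protection of kinase labeling sites from probe labeling (KiNativ).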

[3] = target: Serine/threonine-protein kinase mTOR (Homo sapiens) (UniProt P42345); assay: Inhibition of FRAP ATP labeling site in human A-375 cells at 5 uM by KiNativ Profiling analysis relative to control; assay type: cell-based
[4] = target: p38 delta/gamma (Homo sapiens) (UniProt O15264+P53778); assay: Inhibition of p38delta/gamma Lys2 labeling site in human A-375 cells at 0.5 uM by KiNativ Profiling analysis relative to control; assay type: cell-based
[5] = target: RAC-alpha serine/threonine-protein kinase (Homo sapiens) (UniProt P31749); assay: Inhibition of AKT1 ATP Loop labeling site in human A-375 cells at 0.05 uM by KiNativ Profiling analysis relative to control; assay type: cell-based
[6] = target: Mitogen-activated protein kinase 8 (Homo sapiens, UniProt P45983); assay: Inhibition of JNK1 Lys2 labeling site in human A-375 cells at 5 uM by KiNativ Profiling analysis relative to control; assay type: cell-based
[7] = target: Tyrosine-protein kinase Fer (Homo sapiens, UniProt P16591); assay: Inhibition of FER Lys1 labeling site in human A-375 cells at 5 uM by KiNativ Profiling analysis relative to control; assay type: cell-based
[8] = target: Cyclin-dependent kinase 10 (Homo sapiens) (UniProt Q15131); assay: Inhibition of CDK10 Lys2 labeling site in human A-375 cells at 0.05 uM by KiNativ Profiling analysis relative to control; assay type: cell-based
[9] = target: Serine/threonine-protein kinase B-raf (Homo sapiens, UniProt P15056); assay: Inhibition of BRAF Lys2 labeling site in human A-375 cells at 5 uM by KiNativ Profiling analysis relative to control; assay type: cell-based
In short: (§1)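 Live A375 melanoma cells were treated with compound at 5 or 0.5 μM, then lysed. The lysates were labeled with a lysine-reactive ATP or ADP-biotin probe. Kinase protection from probe labeling was measured by KiNativ.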

[10] = target: Calcium/calmodulin-dependent protein kinase kinase 2 (Homo sapiens) (UniProt Q96RR4); assay: Inhibition of CaMKK2 Lys1 labeling site in human A-375 cells at 5 uM by KiNativ Profiling analysis relative to control; assay type: cell-based
In short: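 Live A375 melanoma cells were treated with compound at 5 or 0.5 μM. The cells were then lysed, and the lysates were labeled with a lysine-reactive ATP or ADP-biotin acyl probe (KiNativ). Inhibition is the compound's protection of each kinase labeling-site peptide from probe labeling, relative to untreated control.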

[11] = target: T1, Scaffold protein ILK (Homo sapiens) (UniProt Q13418); assay: Inhibition of ILK Lys1 labeling site in human A-375 cells at 0.5 uM by KiNativ Profiling analysis relative to control; assay type: cell-based
T1 sequence (whole entry): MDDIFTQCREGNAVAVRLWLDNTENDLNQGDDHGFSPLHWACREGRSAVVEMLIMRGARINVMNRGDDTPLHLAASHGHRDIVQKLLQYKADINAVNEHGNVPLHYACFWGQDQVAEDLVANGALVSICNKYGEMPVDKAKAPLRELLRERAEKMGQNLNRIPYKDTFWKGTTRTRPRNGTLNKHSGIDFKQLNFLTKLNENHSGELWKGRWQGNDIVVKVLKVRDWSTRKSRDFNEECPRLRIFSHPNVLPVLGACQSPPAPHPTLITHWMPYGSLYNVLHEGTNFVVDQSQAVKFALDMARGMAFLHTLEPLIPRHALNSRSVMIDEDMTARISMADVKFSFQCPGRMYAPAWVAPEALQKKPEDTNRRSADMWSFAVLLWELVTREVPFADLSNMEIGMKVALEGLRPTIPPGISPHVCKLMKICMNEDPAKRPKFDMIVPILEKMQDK

[12] = target: Misshapen-like kinase 1 (Homo sapiens) (UniProt Q8N4C8); assay: Inhibition of ZC3/MINK Lys2 labeling site in human A-375 cells at 0.05 uM by KiNativ Profiling analysis relative to control; assay type: cell-based
[13] = target: Aurora kinase B (Homo sapiens) (UniProt Q96GD4); assay: Inhibition of AurB ATP Loop labeling site in human A-375 cells at 0.5 uM by KiNativ Profiling analysis relative to control; assay type: cell-based; in short: as §1
[14] = target: T2, Aurora kinase A (Homo sapiens) (UniProt O14965); assay: Inhibition of AurA ATP Loop labeling site in human A-375 cells at 0.5 uM by KiNativ Profiling analysis relative to control; assay type: cell-based; in short: as §1
T2 sequence (whole entry): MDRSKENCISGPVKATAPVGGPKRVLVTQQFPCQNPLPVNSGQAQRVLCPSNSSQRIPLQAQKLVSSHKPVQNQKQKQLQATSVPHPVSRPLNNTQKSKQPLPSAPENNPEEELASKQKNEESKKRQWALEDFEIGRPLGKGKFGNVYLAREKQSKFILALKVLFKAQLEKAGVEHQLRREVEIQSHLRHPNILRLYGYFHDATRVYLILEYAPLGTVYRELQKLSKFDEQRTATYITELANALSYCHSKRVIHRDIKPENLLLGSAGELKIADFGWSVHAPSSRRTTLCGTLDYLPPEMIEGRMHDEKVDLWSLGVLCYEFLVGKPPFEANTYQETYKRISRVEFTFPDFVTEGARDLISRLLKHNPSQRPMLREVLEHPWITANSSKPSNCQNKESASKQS

[15] = target: Aurora kinase B (Homo sapiens) (UniProt Q96GD4); assay: Inhibition of AurB ATP Loop labeling site in human A-375 cells at 0.05 uM by KiNativ Profiling analysis relative to control; assay type: cell-based
[16] = target: Mitogen-activated protein kinase kinase kinase 11 (Homo sapiens) (UniProt Q16584); assay: Inhibition of MLK3 Lys2 labeling site in human A-375 cells at 5 uM by KiNativ Profiling analysis relative to control; assay type: cell-based
[17] = target: Serine/threonine-protein kinase MARK2 (Homo sapiens) (UniProt Q7KZI7); assay: Inhibition of MARK2 Lys1 labeling site in human A-375 cells at 0.05 uM by KiNativ Profiling analysis relative to control; assay type: cell-based
Serine/threonine-protein kinase MARK2 (Homo sapiens), sequence (Q7KZI7 whole entry): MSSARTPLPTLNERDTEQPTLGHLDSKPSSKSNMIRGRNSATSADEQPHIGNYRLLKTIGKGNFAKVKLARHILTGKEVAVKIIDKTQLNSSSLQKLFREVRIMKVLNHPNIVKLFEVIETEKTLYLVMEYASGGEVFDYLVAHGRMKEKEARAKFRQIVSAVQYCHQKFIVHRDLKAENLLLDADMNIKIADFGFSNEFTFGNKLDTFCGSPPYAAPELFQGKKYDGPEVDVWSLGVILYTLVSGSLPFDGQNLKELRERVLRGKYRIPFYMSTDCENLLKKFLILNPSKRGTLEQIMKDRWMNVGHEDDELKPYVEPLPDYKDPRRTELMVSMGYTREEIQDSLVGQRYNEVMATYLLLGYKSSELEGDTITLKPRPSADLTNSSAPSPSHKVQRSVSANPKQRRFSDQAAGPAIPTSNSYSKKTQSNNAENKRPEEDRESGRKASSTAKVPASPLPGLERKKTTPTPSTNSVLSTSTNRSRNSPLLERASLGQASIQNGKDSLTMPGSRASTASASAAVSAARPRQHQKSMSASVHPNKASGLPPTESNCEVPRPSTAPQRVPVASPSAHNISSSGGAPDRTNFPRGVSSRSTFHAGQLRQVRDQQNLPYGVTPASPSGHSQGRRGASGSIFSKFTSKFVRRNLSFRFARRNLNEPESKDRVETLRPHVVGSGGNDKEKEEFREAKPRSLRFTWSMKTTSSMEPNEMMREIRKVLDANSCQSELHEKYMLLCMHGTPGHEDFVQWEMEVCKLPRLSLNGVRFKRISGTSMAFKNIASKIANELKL

Aurora kinase B (Homo sapiens), sequence (Q96GD4 whole entry): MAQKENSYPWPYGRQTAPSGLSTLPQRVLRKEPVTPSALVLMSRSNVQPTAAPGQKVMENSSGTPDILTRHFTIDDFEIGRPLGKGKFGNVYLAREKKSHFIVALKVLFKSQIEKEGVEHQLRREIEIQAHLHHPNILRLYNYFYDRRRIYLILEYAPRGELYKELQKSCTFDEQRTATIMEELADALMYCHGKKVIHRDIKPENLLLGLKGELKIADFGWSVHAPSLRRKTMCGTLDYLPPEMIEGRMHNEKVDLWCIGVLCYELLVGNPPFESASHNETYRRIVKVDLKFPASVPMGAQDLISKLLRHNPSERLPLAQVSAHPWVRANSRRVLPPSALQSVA
Tyrosine-protein kinase ABL1, sequence (P00519 whole entry): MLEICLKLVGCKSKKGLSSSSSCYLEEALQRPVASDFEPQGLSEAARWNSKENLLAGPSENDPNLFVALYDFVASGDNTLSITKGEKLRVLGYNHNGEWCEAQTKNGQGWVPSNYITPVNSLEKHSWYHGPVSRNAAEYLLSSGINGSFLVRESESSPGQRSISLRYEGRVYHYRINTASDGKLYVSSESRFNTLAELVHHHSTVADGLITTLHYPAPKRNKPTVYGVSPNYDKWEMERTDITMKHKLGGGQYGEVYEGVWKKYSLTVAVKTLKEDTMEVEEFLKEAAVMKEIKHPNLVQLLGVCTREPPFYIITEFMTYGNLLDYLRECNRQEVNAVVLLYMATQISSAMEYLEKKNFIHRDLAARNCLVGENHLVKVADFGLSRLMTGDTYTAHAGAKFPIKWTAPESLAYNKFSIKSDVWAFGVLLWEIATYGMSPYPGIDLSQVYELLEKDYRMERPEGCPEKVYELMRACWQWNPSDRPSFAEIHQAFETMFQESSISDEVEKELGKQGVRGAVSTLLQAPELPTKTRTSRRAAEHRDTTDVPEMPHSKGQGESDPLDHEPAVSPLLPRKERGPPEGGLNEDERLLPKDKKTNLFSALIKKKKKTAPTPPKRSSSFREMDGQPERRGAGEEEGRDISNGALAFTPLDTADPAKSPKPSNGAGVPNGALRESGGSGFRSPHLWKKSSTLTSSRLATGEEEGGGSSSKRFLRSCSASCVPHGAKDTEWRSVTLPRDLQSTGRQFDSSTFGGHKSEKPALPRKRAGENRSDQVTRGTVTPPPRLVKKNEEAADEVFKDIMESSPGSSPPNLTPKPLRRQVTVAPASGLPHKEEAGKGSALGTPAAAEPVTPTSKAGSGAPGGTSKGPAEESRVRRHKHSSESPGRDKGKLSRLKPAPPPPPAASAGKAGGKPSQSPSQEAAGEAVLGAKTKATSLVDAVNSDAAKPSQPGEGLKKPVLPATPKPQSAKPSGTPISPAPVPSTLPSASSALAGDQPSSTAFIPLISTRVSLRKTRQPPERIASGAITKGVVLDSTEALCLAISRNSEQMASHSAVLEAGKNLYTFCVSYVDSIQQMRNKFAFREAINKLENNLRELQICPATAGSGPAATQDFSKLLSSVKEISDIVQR
RAC-alpha serine/threonine-protein kinase (Homo sapiens), sequence (P31749 whole entry): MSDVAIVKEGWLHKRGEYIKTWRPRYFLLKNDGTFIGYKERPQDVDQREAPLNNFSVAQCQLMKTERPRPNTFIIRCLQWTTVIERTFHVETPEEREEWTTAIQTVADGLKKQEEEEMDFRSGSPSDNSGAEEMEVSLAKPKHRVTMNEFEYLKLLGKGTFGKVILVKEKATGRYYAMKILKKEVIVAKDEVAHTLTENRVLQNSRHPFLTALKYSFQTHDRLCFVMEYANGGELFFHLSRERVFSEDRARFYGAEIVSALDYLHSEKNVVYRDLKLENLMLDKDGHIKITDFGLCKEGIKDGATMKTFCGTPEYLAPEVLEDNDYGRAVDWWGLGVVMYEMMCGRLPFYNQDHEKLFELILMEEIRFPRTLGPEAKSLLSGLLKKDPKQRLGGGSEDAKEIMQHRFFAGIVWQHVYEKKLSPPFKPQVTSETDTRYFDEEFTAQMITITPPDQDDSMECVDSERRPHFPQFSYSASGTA
Mitogen-activated protein kinase kinase kinase 11 (Homo sapiens), sequence (Q16584 whole entry, looked up): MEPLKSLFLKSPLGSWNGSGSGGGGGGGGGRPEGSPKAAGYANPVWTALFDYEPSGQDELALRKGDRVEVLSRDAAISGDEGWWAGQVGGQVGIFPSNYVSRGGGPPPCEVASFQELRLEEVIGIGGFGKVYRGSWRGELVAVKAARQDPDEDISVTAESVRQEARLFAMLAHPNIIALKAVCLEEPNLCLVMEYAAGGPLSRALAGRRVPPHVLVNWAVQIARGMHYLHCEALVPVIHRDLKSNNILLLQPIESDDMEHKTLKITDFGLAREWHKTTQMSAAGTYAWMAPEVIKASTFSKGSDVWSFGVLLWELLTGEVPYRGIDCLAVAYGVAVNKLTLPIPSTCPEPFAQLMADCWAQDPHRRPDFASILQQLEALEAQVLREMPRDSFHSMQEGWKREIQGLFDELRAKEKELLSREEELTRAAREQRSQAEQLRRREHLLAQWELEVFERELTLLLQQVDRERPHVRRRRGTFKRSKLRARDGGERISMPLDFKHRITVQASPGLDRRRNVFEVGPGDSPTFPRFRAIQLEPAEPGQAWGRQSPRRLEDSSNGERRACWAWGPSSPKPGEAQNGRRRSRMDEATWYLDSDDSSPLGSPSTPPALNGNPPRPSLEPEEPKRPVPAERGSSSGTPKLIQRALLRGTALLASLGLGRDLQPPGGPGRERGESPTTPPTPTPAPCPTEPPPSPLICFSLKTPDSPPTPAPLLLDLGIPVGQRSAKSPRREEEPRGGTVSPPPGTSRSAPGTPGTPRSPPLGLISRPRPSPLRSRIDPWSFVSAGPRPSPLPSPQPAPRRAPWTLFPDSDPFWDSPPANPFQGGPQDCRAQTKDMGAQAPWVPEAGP
Mitogen-activated protein kinase 8, sequence (P45983 whole entry): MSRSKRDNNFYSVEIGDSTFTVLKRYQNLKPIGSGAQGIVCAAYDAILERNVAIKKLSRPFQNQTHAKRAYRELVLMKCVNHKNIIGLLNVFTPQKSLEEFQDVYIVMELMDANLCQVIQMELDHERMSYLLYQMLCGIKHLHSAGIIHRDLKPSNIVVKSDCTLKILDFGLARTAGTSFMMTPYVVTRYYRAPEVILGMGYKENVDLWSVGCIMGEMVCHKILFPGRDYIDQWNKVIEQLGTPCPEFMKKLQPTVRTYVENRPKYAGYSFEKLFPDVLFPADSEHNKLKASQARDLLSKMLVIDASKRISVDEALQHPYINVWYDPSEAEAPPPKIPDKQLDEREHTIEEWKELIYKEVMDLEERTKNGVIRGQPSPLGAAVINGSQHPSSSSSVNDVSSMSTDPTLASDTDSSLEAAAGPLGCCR
Cyclin-dependent kinase 18 (Homo sapiens), sequence (Q07002 whole entry): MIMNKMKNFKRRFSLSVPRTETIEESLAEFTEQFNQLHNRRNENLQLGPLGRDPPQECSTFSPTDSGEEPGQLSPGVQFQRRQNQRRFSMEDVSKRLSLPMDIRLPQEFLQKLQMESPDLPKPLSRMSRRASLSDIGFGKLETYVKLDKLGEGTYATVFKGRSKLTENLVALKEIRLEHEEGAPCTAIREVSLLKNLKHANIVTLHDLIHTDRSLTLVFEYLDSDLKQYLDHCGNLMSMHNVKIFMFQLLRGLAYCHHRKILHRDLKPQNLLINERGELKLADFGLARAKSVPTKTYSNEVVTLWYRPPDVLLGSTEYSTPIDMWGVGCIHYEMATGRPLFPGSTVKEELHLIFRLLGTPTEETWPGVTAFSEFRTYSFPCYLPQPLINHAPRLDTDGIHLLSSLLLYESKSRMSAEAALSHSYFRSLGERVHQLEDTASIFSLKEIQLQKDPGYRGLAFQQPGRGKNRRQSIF
Cyclin-dependent kinase 10 (Homo sapiens), sequence (Q15131 whole entry): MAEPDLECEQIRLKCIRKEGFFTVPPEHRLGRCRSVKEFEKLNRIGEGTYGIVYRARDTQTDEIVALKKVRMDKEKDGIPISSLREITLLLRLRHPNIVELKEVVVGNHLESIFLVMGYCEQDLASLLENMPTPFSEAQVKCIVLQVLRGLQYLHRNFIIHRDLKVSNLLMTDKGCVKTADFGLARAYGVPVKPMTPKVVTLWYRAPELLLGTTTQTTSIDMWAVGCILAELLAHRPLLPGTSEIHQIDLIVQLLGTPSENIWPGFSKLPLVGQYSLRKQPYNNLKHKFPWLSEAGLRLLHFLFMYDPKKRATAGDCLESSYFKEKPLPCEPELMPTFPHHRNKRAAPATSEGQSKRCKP

Compound | inhibition [1] [%] | inhibition [2] [%] | inhibition [3] [%] | inhibition [4] [%] | inhibition [5] [%] | inhibition [6] [%] | inhibition [7] [%] | inhibition [8] [%] | inhibition [9] [%] | inhibition [10] [%] | inhibition [11] [%] | inhibition [12] [%] | inhibition [13] [%] | inhibition [14] [%] | inhibition [15] [%] | inhibition [16] [%] | inhibition [17] [%]
CNc1cc(Oc2cc(C(=O)Nc3cc(N4CCN(C)CC4)cc(C(F)(F)F)c3)ccc2C)ncn1 | 49.4 |  |  |  |  |  |  |  |  |  |  |  |  |  |  |  | 
CCN1CCN(Cc2ccc(NC(=O)c3ccc(C)c(Oc4ccnc5[nH]ccc45)c3)cc2C(F)(F)F)CC1 |  | 56.6 | -0.1 | 86.2 | -7.9 | 90.3 | 98.1 | 7.8 | 66.8 | 33.2 | 4.9 | 32.6 | 31.2 | 31.2 | 32.5 | 9.5 | 1.2
CNc1cc(Oc2cc(C(=O)Nc3cc(-n4cnc(C)c4)cc(C(F)(F)F)c3)ccc2C)ncn1 | 59.7 |  |  |  |  |  |  |  |  |  |  |  |  |  |  |  | 
CCN1CCN(Cc2ccc(NC(=O)c3ccc(C)c(/C=C/c4cnc5[nH]ccc5c4OC)c3)cc2C(F)(F)F)CC1 |  | 21.3 | -9.4 | 25.2 | 9.8 | 76.9 | 80.3 | 30.7 | 61.5 | 14.4 | -1.2 | 19.5 | 30.2 | 30.2 | 14.1 | 81.1 | 3

Reference: ChEMBL document CHEMBL5696442, “Discovery of type II inhibitors of TGFβ-activated kinase 1 (TAK1) and mitogen-activated protein kinase kinase kinase kinase 2 (MAP4K2)” (J Med Chem, 2015)
